ChEMBL document CHEMBL1122348, “(E)-3-(4-Oxo-4H-quinazolin-3-yl)-2-propenoic acids, a new series of antiallergy agents” (1983)
The source made the active and inactive calls. The rule behind the calls is not given here.

Experiments:
[1] = tested on: Rattus norvegicus; assay: Anti-allergy activity test in rat passive cutaneous anaphylaxis (PCA) test at 16 mg/kg administered intraperitoneally; format: functional; details: ip, route intraperitoneal
How it was run: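 Rats given the compound intraperitoneally at 16 mg/kg in the passive cutaneous anaphylaxis model. The read-out is percent inhibition of the cutaneous anaphylactic response, and some entries carry p values.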

[2] = tested on: Rattus norvegicus; assay: Tested for antiallergy activity in rat passive cutaneous anaphylaxis (PCA) test at 32 mg/kg administered perorally; format: functional; details: route oral
[3] = tested on: Rattus norvegicus; assay: Percentage inhibition at 8 mg/kg administered intraperitoneally in rat passive cutaneous anaphylaxis (PCA) test, p<0.001; format: functional; details: ip, route intraperitoneal
[4] = tested on: Rattus norvegicus; assay: Inhibitory dose administered perorally against anaphylactic bronchospasm in passively sensitized rats; format: functional; details: Bronchiole, po, read-out: ID50
[5] = tested on: Rattus norvegicus; assay: Tested for antiallergy activity in rat passive cutaneous anaphylaxis (PCA) test at 32 mg/kg administered perorally; 30 minute pretreatment time; format: functional; details: route oral
[6] = tested on: Rattus norvegicus; assay: Tested for antiallergy activity in rat passive cutaneous anaphylaxis (PCA) test at 32 mg/kg administered perorally; 10 min pretreatment time; format: functional; details: route oral
[7] = tested on: Rattus norvegicus; assay: Tested for antiallergy activity in rat passive cutaneous anaphylaxis (PCA) test at 32 mg/kg administered perorally; In active; format: functional, organism-based; set-up: dose 32 mg/kg
[8] = tested on: Rattus norvegicus; assay: Tested for antiallergy activity in rat passive cutaneous anaphylaxis (PCA) test at 32 mg/kg administered perorally; pretreatment time is 30 min; format: functional; details: route oral

SMILES | inhibition in vivo at 16 mg/kg [1] | inhibition in vivo at 32 mg/kg [2] | also measured
O=C(O)/C=C/n1cnc2ccc(OCCO)cc2c1=O | 67% | 80% | 
CC(C)c1cc(C(C)C)c2ncn(/C=C/C(=O)O)c(=O)c2c1 | 70% | 91% | 
CSc1ccc2ncn(/C(C)=C/C(=O)O)c(=O)c2c1 | 9% |  | 
COC(=O)/C=C/n1cnc2ccc(OC(C)C)cc2c1=O | 46% |  | 
O=C(O)c1cc(=O)c2c(OCC(O)COc3cccc4oc(C(=O)O)cc(=O)c34)cccc2o1 [CROMOLYN SODIUM] |  | 18% | inhibition in vivo at 8 mg/kg [3]: 46%
CSc1ccc2ncn(/C=C\C(=O)O)c(=O)c2c1 | 11% |  | 
Cc1nc2ccc(C3CC3)cc2c(=O)n1/C=C/C(=O)O | 39% |  | 
CSc1ccc2c(c1)C(=O)N(/C=C/C(=O)O)CN2 | 53% |  | 
O=C(O)/C=C/n1cnc2ccc(Cl)cc2c1=O | 79% | 49% | 
CC(C)Oc1ccc2ncn(/C=C/C(=O)O)c(=O)c2c1 | 87% | 70% | 
COc1ccc2ncn(/C=C/C(=O)O)c(=O)c2c1 | 49% | 23% | 
CC(C)c1ccc2ncn(/C=C/C(=O)O)c(=O)c2c1 | 100% | 89% | ED50 [4]: 0.05 mg/kg
COc1cc(OC)c2ncn(/C=C/C(=O)O)c(=O)c2c1 | 81% |  | inhibition in vivo at 32 mg/kg [5]: 31%
O=C(O)/C=C/n1cnc2ccc(C3CC3)cc2c1=O | 100% |  | inhibition in vivo at 32 mg/kg [6]: 81%
O=C(O)/C=C/n1cnc2ccccc2c1=O |  | 55% | 
CSc1ccc2ncn(/C=C/C(=O)O)c(=O)c2c1 [TIACRILAST] | 87% | 75% | ED50 [4]: 0.02 mg/kg
CCN(CC)CCOc1ccc2ncn(/C=C/C(=O)O)c(=O)c2c1 | 16% |  | inhibition [7]: inactive
C[S+]([O-])c1ccc2ncn(/C=C/C(=O)O)c(=O)c2c1 (stereo not drawn) | 89% | 48% | 
CS(=O)(=O)c1ccc2ncn(/C=C/C(=O)O)c(=O)c2c1 | 70% |  | 
COc1cccc2c(=O)n(/C=C/C(=O)O)cnc12 | 82% |  | inhibition in vivo at 32 mg/kg [8]: 45%
CSc1ccc2ncn(CCC(=O)O)c(=O)c2c1 | 14% |  | 
O=C(O)/C=C/n1cnc2ccc(O)cc2c1=O | 56% |  | 
COC(=O)/C=C/n1cnc2ccc(SC)cc2c1=O | 39% |  | 
Cc1cc(C)c2ncn(/C=C/C(=O)O)c(=O)c2c1 | 82% | 70% | 
COc1cc2ncn(/C=C/C(=O)O)c(=O)c2cc1OC | 88% |  | 
CC(C)Sc1ccc2ncn(/C=C/C(=O)O)c(=O)c2c1 | 59% | 56% | 
